Assay results taken from ChEMBL document CHEMBL1139427, “Inhibition of IkappaB kinase-beta and anticancer activities of novel chalcone adamantyl arotinoids” (J Med Chem, 2008).
Calls of active or inactive are those of the source. The calls are words filed in the database; no cut-off is given here.

Experiments:
[1] = molecular target: T1, Retinoic acid receptor beta (Homo sapiens) (UniProt P10826); assay: Antagonist activity at human RARbeta expressed in african green monkey CV1 cells assessed as all-trans-retinoic acid-stimulated Gal4 transactivation activity by luciferase reporter gene assay; format: functional, cell-based; set-up: scale not given: the % may be the effect or the level left; conditions: CV-1
T1 sequence (whole entry): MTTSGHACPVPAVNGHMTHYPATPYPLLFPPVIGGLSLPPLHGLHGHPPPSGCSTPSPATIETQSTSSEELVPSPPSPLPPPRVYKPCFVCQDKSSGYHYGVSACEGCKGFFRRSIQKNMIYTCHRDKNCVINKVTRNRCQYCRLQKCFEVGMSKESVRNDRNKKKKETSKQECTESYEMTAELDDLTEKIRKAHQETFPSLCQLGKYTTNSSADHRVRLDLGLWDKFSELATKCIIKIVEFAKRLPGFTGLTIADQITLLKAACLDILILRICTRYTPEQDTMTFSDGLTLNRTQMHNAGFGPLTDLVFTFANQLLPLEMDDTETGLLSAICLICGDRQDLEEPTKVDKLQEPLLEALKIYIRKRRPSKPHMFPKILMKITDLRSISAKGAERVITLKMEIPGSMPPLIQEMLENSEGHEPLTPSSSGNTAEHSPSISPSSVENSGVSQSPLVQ
Summary of the method: (§1)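 Same Gal4-RAR LBD/UAS-luciferase CV-1 transfection, 5% charcoal-treated FBS medium. Cells stimulated with 0.2 µM ATRA alone or with 2 µM compound (10-fold molar excess). Readout after 6 h (RARα, RARβ) or 20 h (RARγ). Luciferase normalized to β-galactosidase, as % of ATRA maximum; mean ± SD, ≥2 experiments in triplicate.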

[2] = molecular target: T2, Retinoic acid receptor gamma (Homo sapiens) (UniProt P13631); assay: Antagonist activity at human RARgamma expressed in african green monkey CV1 cells assessed as all-trans-retinoic acid-stimulated Gal4 transactivation activity by luciferase reporter gene assay; format: functional, cell-based; set-up: scale not given: the % may be the effect or the level left; conditions: CV-1; summary of the method: as §1
T2 sequence (whole entry): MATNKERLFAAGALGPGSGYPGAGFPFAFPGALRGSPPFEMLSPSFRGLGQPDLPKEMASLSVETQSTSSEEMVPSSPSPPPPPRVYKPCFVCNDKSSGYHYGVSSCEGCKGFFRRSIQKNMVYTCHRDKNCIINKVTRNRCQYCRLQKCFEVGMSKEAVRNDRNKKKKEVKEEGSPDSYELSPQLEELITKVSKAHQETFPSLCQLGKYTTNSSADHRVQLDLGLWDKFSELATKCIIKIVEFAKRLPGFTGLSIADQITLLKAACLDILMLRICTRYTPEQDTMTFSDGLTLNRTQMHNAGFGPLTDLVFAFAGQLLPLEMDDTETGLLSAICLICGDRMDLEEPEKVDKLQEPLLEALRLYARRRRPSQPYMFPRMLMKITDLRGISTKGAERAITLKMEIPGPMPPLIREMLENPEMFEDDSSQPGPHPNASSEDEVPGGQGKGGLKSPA

[3] = molecular target: T3, Retinoic acid receptor alpha (Homo sapiens) (UniProt P10276); assay: Antagonist activity at human RARalpha expressed in african green monkey CV1 cells assessed as all-trans-retinoic acid-stimulated Gal4 transactivation activity by luciferase reporter gene assay; format: functional, cell-based; conditions: CV-1; summary of the method: as §1
T3 sequence (whole entry): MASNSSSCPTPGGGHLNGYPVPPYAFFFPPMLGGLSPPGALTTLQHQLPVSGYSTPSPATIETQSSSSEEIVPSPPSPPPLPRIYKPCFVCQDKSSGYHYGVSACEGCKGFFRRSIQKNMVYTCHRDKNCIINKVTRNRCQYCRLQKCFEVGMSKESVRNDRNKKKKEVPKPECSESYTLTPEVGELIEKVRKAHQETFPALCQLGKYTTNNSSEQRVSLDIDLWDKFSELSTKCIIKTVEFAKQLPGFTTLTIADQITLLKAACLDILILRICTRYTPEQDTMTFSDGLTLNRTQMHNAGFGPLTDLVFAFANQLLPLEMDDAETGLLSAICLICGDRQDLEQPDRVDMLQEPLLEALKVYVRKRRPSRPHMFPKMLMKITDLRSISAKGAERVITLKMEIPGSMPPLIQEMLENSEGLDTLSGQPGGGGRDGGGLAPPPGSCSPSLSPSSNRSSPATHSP

[4] = system: Retinoid X receptor RXR-alpha (Mus musculus); assay: Activation of mouse RXRalpha expressed in african green monkey CV1 cells assessed as luciferase activity; conditions: CV-1
MDA-MB-468 [5] = assay: Antiproliferative activity against estrogen-independent human MDA-MB-468 cells after 48 hrs by MTT assay; format: functional, cell-based; conditions: MDA-MB-468, 48 h
Summary of the method: (§2)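 MTT viability assay. PC-3, T-47D and MDA-MB-468 seeded at 5000/well the day before, switched to 0.5% FBS medium at treatment. Jurkat seeded at 10 000/well (10⁵ cells/mL) in RPMI with 0.5% FBS. Compound 0.125-8 µM from DMSO stocks; DMSO ≤0.1% as control. Jurkat 24 h, others 48 h. MTT 4 h at 37 °C, SDS/HCl solubilization, A595. IC50 from two experiments in triplicate.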

T47D = assay: Antiproliferative activity against estrogen-dependent human T47D cells after 48 hrs by MTT assay; format: functional, cell-based; summary of the method: as §2
[6] = system: Retinoid X receptor RXR-alpha (Mus musculus); assay: Inhibition of 9-cis-retinoic acid-mediated mouse RXRalpha activation expressed in african green monkey CV1 cells; conditions: CV-1
Jurkat [7] = assay: Antiproliferative activity against retinoid related molecule-sensitive human Jurkat cells after 24 hrs by MTT assay; format: functional, cell-based; summary of the method: as §2
[8] = system: Retinoid X receptor RXR-alpha (Mus musculus); assay: Inhibition of LGD-1069-mediated mouse RXRalpha activation expressed in african green monkey CV1 cells; conditions: CV-1
PC-3 = assay: Antiproliferative activity against human PC3 cells after 48 hrs by MTT assay; format: functional, cell-based; conditions: PC-3, 48 h; summary of the method: as §2
MDA-MB-468 [9] = assay: Antiproliferative activity against estrogen-independent human MDA-MB-468 cells by MTT assay; format: functional, cell-based; conditions: TDE = time-dependent effect
Summary of the method: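 MDA-MB-468 cells exposed to 2 µM compound in 0.5% FBS medium for 24, 48 or 72 h. Proliferation by MTT (A595) relative to DMSO control. Experiment repeated twice with triplicate time points; one representative experiment reported.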

[10] = molecular target: T3, Retinoic acid receptor alpha (Homo sapiens); assay: Activity at human RARalpha expressed in african green monkey CV1 cells assessed as enhanced Gal4 transactivation activity by luciferase reporter gene assay; format: cell-based; conditions: CV-1
Summary of the method: (§3)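 Gal4 DBD fused to human RAR LBD (α 156-462, β 149-448, γ 158-454), cotransfected into CV-1 cells (20 000/well) with UAS-luciferase and β-galactosidase vectors. 16 h later, medium with 5% charcoal-treated FBS; compound at 2 µM alone, ATRA 1 µM reference. Read after 6 h (RARα, RARβ) or 20 h (RARγ). Normalized luciferase as % of ATRA maximum; mean ± SD, ≥2 experiments in triplicate.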

Jurkat [11] = assay: Induction of apoptosis in human Jurkat cells assessed as enhanced DEVDase activity after 4 hrs by fluorescence enzymatic assay; format: functional, cell-based
Summary of the method: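 Jurkat cells (40 000/well, 10⁶ cells/mL) in RPMI with 0.5% FBS, treated 4 h (2 or 4 µM). Lysed in PIPES/NP-40 buffer 30 min at 4 °C, then diluted into HEPES/CHAPS caspase buffer with 100 µM Ac-DEVD-AFC. AFC release read every 2 min over 30 min at 37 °C (ex 390/em 510 nm). Two experiments in triplicate, mean ± SD.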

[12] = molecular target: T2, Retinoic acid receptor gamma (Homo sapiens); assay: Activity at human RARgamma expressed in african green monkey CV1 cells assessed as enhanced Gal4 transactivation activity by luciferase reporter gene assay; format: cell-based; conditions: CV-1; summary of the method: as §3
[13] = molecular target: T1, Retinoic acid receptor beta (Homo sapiens); assay: Activity at human RARbeta expressed in african green monkey CV1 cells assessed as enhanced Gal4 transactivation activity by luciferase reporter gene assay; format: cell-based; conditions: CV-1; summary of the method: as §3
MDA-MB-468 [14] = assay: Antiproliferative activity against estrogen-independent human MDA-MB-468 cells at 2 uM after 72 hrs by MTT assay
[15] = molecular target: T4, Inhibitor of nuclear factor kappa-B kinase subunit beta (Homo sapiens) (UniProt O14920); assay: Inhibition of purified recombinant histidine-HA-tagged IKK-beta expressed in SF9 cells at 20 uM
T4 sequence (whole entry): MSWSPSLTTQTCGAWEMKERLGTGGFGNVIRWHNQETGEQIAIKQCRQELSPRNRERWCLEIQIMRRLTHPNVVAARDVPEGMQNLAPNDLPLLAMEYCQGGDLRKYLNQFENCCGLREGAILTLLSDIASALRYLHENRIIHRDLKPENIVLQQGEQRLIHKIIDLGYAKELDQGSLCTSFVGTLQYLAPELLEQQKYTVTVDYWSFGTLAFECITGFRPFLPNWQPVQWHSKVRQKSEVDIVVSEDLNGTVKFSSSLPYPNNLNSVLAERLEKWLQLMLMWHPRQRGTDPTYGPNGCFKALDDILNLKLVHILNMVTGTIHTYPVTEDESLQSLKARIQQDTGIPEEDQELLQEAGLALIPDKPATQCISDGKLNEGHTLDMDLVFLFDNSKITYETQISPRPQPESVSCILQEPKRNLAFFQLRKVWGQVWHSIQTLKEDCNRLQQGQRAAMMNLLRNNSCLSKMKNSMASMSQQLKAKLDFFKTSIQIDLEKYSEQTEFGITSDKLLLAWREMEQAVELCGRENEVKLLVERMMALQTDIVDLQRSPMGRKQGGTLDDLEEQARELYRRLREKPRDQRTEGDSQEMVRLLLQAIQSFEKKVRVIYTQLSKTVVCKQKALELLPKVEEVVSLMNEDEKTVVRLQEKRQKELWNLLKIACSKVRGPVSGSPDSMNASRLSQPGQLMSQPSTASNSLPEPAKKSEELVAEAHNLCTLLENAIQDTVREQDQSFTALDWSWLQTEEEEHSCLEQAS
Summary of the method: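 (His)6-HA-IKKβ expressed in baculovirus-infected Sf9 cells and Ni-resin purified. 100 ng enzyme in MOPS pH 7.0 buffer with 5 µg GST-IκBα, 10 mM MgCl₂, 6.25 µM ATP (Km level) plus ³²P-γ-ATP. Compound (20 µM) preincubated with enzyme/substrate before ATP/Mg addition. 30 min at 30 °C, stopped with phosphoric acid, filter-bound radioactivity counted. No-enzyme background subtracted; activity as ratio to control. Two to four experiments in triplicate.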

[16] = molecular target: T5, Inhibitor of nuclear factor kappa-B kinase subunit beta (Homo sapiens, UniProt O14920); assay: Inhibition of purified recombinant histidine-HA-tagged IKK-beta expressed in SF9 cells
T5 sequence (O14920 whole entry): T4 sequence (whole entry)

| Activity [1] | Activity [2] | Activity [3] | Activity [4] | IC50 (MDA-MB-468 [5]) [nM] | IC50 (T47D) [nM] | Activity [6] | IC50 (Jurkat [7]) [nM] | Activity [8] | IC50 (PC-3) [nM] | Activity [10] | Activity [12] | Activity [13] | inhibition [15] [%] | IC50 [16] [nM] | Activity [15] | Structure (SMILES) | Activity (MDA-MB-468 [9]) | Activity (Jurkat [11]) | Activity (MDA-MB-468 [14]) [%] |
| --- | --- | --- | --- | --- | --- | --- | --- | --- | --- | --- | --- | --- | --- | --- | --- | --- | --- | --- | --- |
| Active | Active | Active | – | – | – | – | – | – | – | – | – | – | – | – | – | CC1(C)CC=C(C#Cc2ccccc2)c2cc(/C=C/c3ccc(C(=O)O)cc3)ccc21 | – | – | – |
| Active | Active | Active | inactive | 6080 | 8000 | inactive | 1890 | inactive | 2510 | inactive | inactive | inactive | – | – | – | COCCOCOc1cc(O)c(C(=O)/C=C/c2ccc(C(=O)O)cc2)cc1C12CC3CC(CC(C3)C1)C2 | tde | Active | 40 |
| 30% | 30% | Active | inactive | 2110 | 3270 | inactive | 1200 | inactive | 1480 | inactive | inactive | inactive | 65 | 7000 | – | COCCOCOc1ccc(C(=O)/C=C/c2ccc(C(=O)O)cc2)cc1C12CC3CC(CC(C3)C1)C2 | tde | Active | – |
| – | – | – | – | – | – | – | – | – | – | – | – | – | – | – | Active | Cc1ccc2nc(NCCN)c3ncc(C)n3c2c1 | – | – | – |
